“Also recorded” adds a separate entry of the source. Where two headings read alike, the source gives them in different places. Marks after values point to notes of the source that are not given here.
Key:
[1] = test system: Influenza A virus H5N1, Influenza A/Vietnam/1203/2004 × A/PR/8/34 (recombinant H5N1); experiment: microbe, parasite or virus in culture; assay type: cell-based; details: H5N1|PR/8, MDCK
[2] = test system: Influenza A virus H1N1, Influenza A/California/7/2009; assay type: cell-based
NS1-pYES yeast strain = experiment: Yeast-based NS1 assay: reversal of NS1-induced slow-growth phenotype; assay type: cell-based; details: for restoration of yeast growth (reversal of slow growth phenotype): NS1-pYES strain, 50 μM, 22, 42 and 60 h
[3] = test system: A/PR/8/34 strain of influenza A virus (H1N1); assay type: cell-based
in vitro [4] = details: dog
IFN-β mRNA = experiment: RT-PCR analysis of IFN-β mRNA in MDCK cells; assay type: cell-based; details: MDCK infected with A/PR/8/34, MOI 2, 20 μM, 6 h
In short: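 MDCK cells infected with influenza A/PR/8/34 (MOI 2) and incubated with test compound (20 μM) for 6 h, then harvested. IFN-β mRNA detected by RT-PCR, with β-actin mRNA as reference. Poly(I:C)-induced cells were the positive control for IFN-β induction and RT-PCR. Uninfected cells received the same drug treatment and RT-PCR in parallel.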

[5] = microsomes; for Mouse Liver Microsomal Stability (% remaining) 0 min: 0 h; for Mouse Liver Microsomal Stability (% remaining) 15 min: 0.25 h; for Mouse Liver Microsomal Stability (% remaining) 30 min: 0.5 h
in vitro [6] = details: human, Caco-2, Efflux Ratio
Caco-2 monolayer = details: human, Caco-2, 2 h
[7] = Mouse liver microsomal stability

| SMILES | EC50 [1] [µM] | EC50 [2] | restoration of yeast growth (reversal of slow growth phenotype) (NS1-pYES yeast strain) | dose response in the TCID50 assay [3] | CC50 (in vitro [4]) [µM] | restoration of IFN-β mRNA levels in infected cells (IFN-β mRNA) | Mouse Liver Microsomal Stability (% remaining) 0 min [5] [% remaining] | Mouse Liver Microsomal Stability (% remaining) 15 min [5] [% remaining] | Mouse Liver Microsomal Stability (% remaining) 30 min [5] [% remaining] | other results |
| --- | --- | --- | --- | --- | --- | --- | --- | --- | --- | --- |
| CCOc1cc(-c2c(C#N)c(O)nc3c2c(C)nn3-c2ccc(F)cc2)ccc1O [Compound 1] | 28.5 | single digit micromolar | – | – | – | – | – | – | – | Cytotoxicity towards host MDCK cells (MDCK cells): without toxicity |
| Cc1ccc(-n2nc(C)c3c(-c4ccc(O)c(O)c4)c(C#N)c(N)nc32)cc1C [Compound 4] | – | single digit micromolar | show the same behavior | successfully decreased viral titer with increasing concentration | 24.5 | significantly restored IFN-β mRNA levels | 100 | 78 | 64 | – |
| Cc1nn(-c2ccc(Cl)cc2)c2nc(N)c(C#N)c(-c3ccc(O)c(O)c3)c12 [Compound 6] | – | – | show the same behavior | successfully decreased viral titer with increasing concentration | 24.5 | significantly restored IFN-β mRNA levels | 100 | 93 | 90 | efflux ratio at 2 h (in vitro [6]): 7.78 |
| COc1cc(-c2c(C#N)c(N)nc3c2c(C)nn3-c2ccc(F)cc2)ccc1O [Compound 10] | 3.6 | single digit micromolar | show the same behavior | successfully decreased viral titer with increasing concentration | 24.7 | significantly restored IFN-β mRNA levels | 100 | 74 | 60 | – |
| COc1cc(-c2ccnc3c2c(C)nn3-c2ccc(C(F)(F)F)cc2)ccc1O [Compound 32] | – | sub-micromolar | reversal of the slow growth phenotype; also recorded: reversed | successfully decreased viral titer with increasing concentration | 19.8 | significantly restored IFN-β mRNA levels | 100 | 66 | 45 | acute toxicity in yeast assay (NS1-pYES yeast strain; 50 μM): does not display acute toxicity; efflux ratio at 2 h (in vitro [6]): 2.29; selectivity index (SI) [3]: greater than 100 fold; viral suppression (TCID50) [3]: 3 log units; restoration of IFN-β mRNA levels in infected cells (IFN-β mRNA; listed as C00006): Restores IFN-β mRNA levels; Cytotoxicity towards host MDCK cells (MDCK cells; dog): did not affect cell viability at 5, 10, 50 and 100 μM; Efflux Ratio (Caco-2 monolayer): 1.20^b |
| COc1cc(-c2ccnc3c2c(C)nn3-c2cccc(C(F)(F)F)c2)ccc1O [Compound 33] | – | – | show the same behavior | – | 24.5 | – | – | – | – | Mouse Liver Microsomal Stability (% remaining) 0 min ([7]; 0 min): 100 % remaining; Mouse Liver Microsomal Stability (% remaining) 15 min ([7]; 15 min): 25 % remaining; Mouse Liver Microsomal Stability (% remaining) 30 min ([7]; 30 min): 16 % remaining |
| COc1cccc(-c2ccnc3c2c(C)nn3-c2ccc(F)cc2)c1 [Compound 37] | – | – | – | – | – | – | – | – | – | Cytotoxicity towards host MDCK cells (MDCK cells): exhibited cytotoxicity |
| NC(=O)c1ncn([C@@H]2O[C@H](CO)[C@@H](O)[C@H]2O)n1 [Ribavirin, reference compound] | 32.2 | – | – | – | – | – | – | – | – | – |
